Columns and labels:
[1] = Cytotoxicity against human HeLa cells assessed as cell viability at 25 uM after 48 hrs by resazurin dye-based fluorescence assay; settings: read-out: Activity
Summary of the method: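 HeLa cells seeded at 6.7 × 10^4 per well in DMEM with 10% foetal bovine serum and penicillin/streptomycin/amphotericin B. Grown 24 h at 37 °C, 5% CO2, then exposed to compound at 25 μM final for 48 h. Resazurin added and fluorescence read (Ex 560/Em 590 nm) after 2–4 h more. Viability expressed as % of no-compound control wells.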

[2] = target: Human immunodeficiency virus type 1 integrase (Human immunodeficiency virus 1, UniProt Q7ZJM1); assay: Inhibition of HIV1 subtype C recombinant integrase strand transfer activity preincubated for 45 mins with double-stranded biotinylated donor DNA followed by addition of double stranded FITC-labelled target DNA and measured after 60 mins relative to control
Chain of Human immunodeficiency virus type 1 integrase (Q7ZJM1 whole entry): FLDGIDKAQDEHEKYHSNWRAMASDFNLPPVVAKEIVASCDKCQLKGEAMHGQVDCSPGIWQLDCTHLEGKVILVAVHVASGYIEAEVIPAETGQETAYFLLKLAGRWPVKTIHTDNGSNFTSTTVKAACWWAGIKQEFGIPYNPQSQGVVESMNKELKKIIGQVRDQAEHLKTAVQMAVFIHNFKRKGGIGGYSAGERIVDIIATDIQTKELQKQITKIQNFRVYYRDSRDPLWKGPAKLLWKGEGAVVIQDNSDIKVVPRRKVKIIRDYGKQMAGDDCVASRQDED

IC50 [2] | SMILES | viability at 48 h, 25 µM [1]
901 nM | COc1ccc(O)c(C(=O)NNC(=O)c2cc3cccc(OC)c3oc2=O)c1 | > 70%
175 nM | O=C(NNC(=O)c1cc2cc(Br)ccc2oc1=O)c1cc(Cl)ccc1O | > 70%
23 nM | COc1cccc2cc(C(=O)NNC(=O)c3cc(Cl)ccc3O)c(=O)oc12 | > 70%
163 nM | COc1ccc(O)c(C(=O)NNC(=O)c2cc3cc(Br)ccc3oc2=O)c1 | > 70%
– | COc1cccc(C(=O)NNC(=O)c2cc3cc(Br)ccc3oc2=O)c1O | > 70%
5800 nM | COc1ccc(O)c(C(=O)NNC(=O)c2cc3ccccc3oc2=O)c1 | > 70%
592 nM | CCOc1cccc2cc(C(=O)NNC(=O)c3cc(OC)ccc3O)c(=O)oc12 | > 70%
13 nM | O=C(NNC(=O)c1cc2cc(Cl)ccc2oc1=O)c1ccccc1O | > 70%
70 nM | O=C(NNC(=O)c1cc2ccccc2oc1=O)c1ccccc1O | > 70%
31 nM | CCOc1cccc2cc(C(=O)NNC(=O)c3cc(Cl)ccc3O)c(=O)oc12 | > 70%
104 nM | CCOc1cccc2cc(C(=O)NNC(=O)c3ccccc3O)c(=O)oc12 | > 70%
– | CCOc1cccc2cc(C(=O)NNC(=O)c3cccc(OC)c3O)c(=O)oc12 | > 70%
33 nM | O=C(NNC(=O)c1cc2ccccc2oc1=O)c1cc(Cl)ccc1O | > 70%
– | COc1cccc(C(=O)NNC(=O)c2cc3cc(Cl)ccc3oc2=O)c1O | > 70%
– | COc1cccc(C(=O)NNC(=O)c2cc3cccc(OC)c3oc2=O)c1O | > 70%
605 nM | COc1ccc(O)c(C(=O)NNC(=O)c2cc3cc(Cl)ccc3oc2=O)c1 | > 70%
14 nM | O=C(NNC(=O)c1cc2cc(Br)ccc2oc1=O)c1ccccc1O | > 70%
41 nM | O=C(NNC(=O)c1cc2cc(Cl)ccc2oc1=O)c1cc(Cl)ccc1O | > 70%
47 nM | COc1cccc2cc(C(=O)NNC(=O)c3ccccc3O)c(=O)oc12 | > 70%
– | COc1cccc(C(=O)NNC(=O)c2cc3ccccc3oc2=O)c1O | > 70%

— ChEMBL document CHEMBL4368863, “Evaluation of novel N'-(3-hydroxybenzoyl)-2-oxo-2H-chromene-3-carbohydrazide derivatives as potential HIV-1 integrase inhibitors” (Medchemcomm, 2019)
